# Screening results (PubChem)
# CHOP inhibitor: CHOP inhibition in unfolded protein response. CHO-K1 CHOP-promoter luciferase, tunicamycin-induced, 15-18 h. inhibition, % at 10 µM. actives 3.8% (n = 220,000). AID 2732;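 active = compounds that reduced the stress-induced luciferase reporter signal by more than about 70% of percent inhibition, limit read from the data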;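 also: 0% = tunicamycin plus vehicle and 100% = wells without tunicamycin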
# PvdQ acylase: P. aeruginosa PvdQ acylase inhibition; actives 0.063% (n = 340,000); AID 488965; inhibition, % at 10 µM; purified PvdQ acylase, fluorescence plate reader; in the data active = inhibition above about 30%, passing the limit was not always enough;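 also: 0% = vehicle neutral wells and 100% = reference inhibitor wells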
# UPR CHOP act: activators of apoptotic arm of unfolded protein response (CHOP). actives 0.34% (n = 330,000). CHO-CHOP luciferase reporter, UPR activation, luminescence; percent of tunicamycin response over DMSO baseline. activation, % at 10 µM;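 active = at 10 µM dose, activation of 40% or more, normalized to positive control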;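 also: 100% = tunicamycin at 10 µg/mL and 0% = DMSO alone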
#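 measured by = luciferase luminescence | assay system = CHO-CHOP cells, stable luciferase reporter of PERK-eIF2a-CHOP signalling | amount = 500 reporter cells seeded per well | timing = 6 h compound exposure at 37 °C after overnight seeding | controls = positive tunicamycin 10 µg/mL, negative DMSO alone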
# XBP1 UPR activ: adaptive UPR (XBP1) activation; CHO-XBP1 luciferase reporter, IRE1-XBP1 UPR activation, luminescence; percent of tunicamycin response, DMSO as zero; actives 0.33% (n = 330,000); activation, % at 20 µM;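 active = versus positive control, 20 µM dose yields 30% or more activation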;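 also: 100% = tunicamycin at 10 µg/mL and 0% = DMSO only wells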
#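 Material: CHO-XBP1 cells stably carrying IRE1-XBP1-driven luciferase reporter / Amount: 1000 cells per well / Compound: 20 µM, 1% DMSO / Times: 6 h treatment, 37 °C / Detection: luciferase luminescence / Measure: % activation of reporter signal versus tunicamycin and DMSO controls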
# Numbers without * were called inactive; . = not tested or not shown. Many of the other results were omitted from the sample, so hits are more common in it than they were.
SMILES,CHOP inhibitor,PvdQ acylase,UPR CHOP act,XBP1 UPR activ
Cc1cccc(NC(=O)c2ccccc2NC(=O)C2CCCCC2)c1C,78*,7,-2,-4
O=C(COc1ccc(Br)cc1Cl)NC(=O)NCc1ccccc1,80*,-18,2,-5
CC(=O)c1cccc(NC(=S)N2CCN(S(=O)(=O)c3ccc(F)cc3)CC2)c1,.,-7,2,-4
S=C(NCCC(c1ccccc1)c1ccccc1)Nc1cccc(Cl)c1,94*,-2,0,-3
COCCN(C(=O)c1ccccc1Oc1ccccc1)c1c(N)n(CC(C)C)c(=O)[nH]c1=O,.,2,2,-2
Oc1ccccc1C(Nc1nccs1)c1ccc2cccnc2c1O (centres undefined),71*,-8,0,2
CCCCc1c(C)c2cc(C)ccc2[nH]c1=O,79*,-9,-2,0
CC(=O)Oc1c(C)cc(Cl)cc1C(=O)Nc1ccc([N+](=O)[O-])cc1Cl,92*,-9,34,14
Cc1ccc(N2C(=O)c3cccc4c([N+](=O)[O-])ccc(c34)C2=O)c2cccnc12,95*,-7,-3,-4
N#C/C(=C(/O)COC(=O)CSc1ccc2ccccc2c1)c1nc2ccccc2[nH]1,92*,-22,-1,1
O=C(COc1cc2oc(=O)c3c(c2cc1Cl)CCC3)Nc1ccc(CN2CCOCC2)cc1,.,1,1,0
CC1(C)N=C(SCC(=O)Nc2ccc(Cl)cc2)C(c2ccc(Cl)cc2)=N1,72*,11,-1,1
COc1cccc(/C=N/NC(=O)CCn2c3ccccc3c3ccccc32)c1,89*,-2,-3,-1
O=C(Nc1ccc(Oc2ccccc2)nc1)C1CCCCN1Cc1ccco1 (centres undefined),.,1,2,-1
C[C@@]12CCC=C[C@H]1[C@H](c1ccc(F)c(/C=C/c3ccccc3)c1)N(Cc1ccccc1)C2=O,5,8,1,5
CCOc1ccc(-c2nc(CSCC(=O)N3CCN(c4cccc(OC)c4)CC3)c(C)o2)cc1,74*,3,4,1
Cc1ccc(NC(=O)CSc2nnc(-c3cnccn3)n2-c2ccccc2)cc1,48,14,1,1
CC1=C(C(=O)Nc2cc(-c3cccc(F)c3)[nH]n2)C2(CCCCC2)OC1=O,82*,-5,1,-2
O=S(=O)(c1ccc(Cl)cc1)N1c2ccccc2Oc2nc3ccccc3nc21,9,-19,-1,6
C=CCn1c(SCCOc2ccccc2)nnc1C(C)NC(=O)c1ccccc1 (centres undefined),12,-14,2,2
C=CCNC(=O)c1onc(CSc2ccc(F)c(F)c2)c1C(=O)NCC=C,.,3,-1,0
CSCCC(NS(=O)(=O)c1ccc(Cl)cc1)C(=O)OCC(=O)NC12CC3CC(CC(C3)C1)C2 (centres undefined),74*,8,-1,-2
NC(=S)NN=C1C=CCCC1,.,-13,.,.
CC(SC1=NCCS1)C(=O)Nc1nnc(-c2ccc(Br)cc2)s1 (centres undefined),86*,-2,11,1
Cc1ccc(C(=O)CSc2nnc3c4ccccc4nc(C(C)(C)C)n23)cc1,70*,-13,-2,-2
SMILES,CHOP inhibitor,PvdQ acylase,UPR CHOP act,XBP1 UPR activ
Cc1cccc(-c2noc(CN(C(=O)c3ccc(Br)o3)C(C)C)n2)c1,88*,-10,1,1
CCN(CCCNC(=O)CCc1nc(-c2ccc(C)cc2)no1)c1cccc(C)c1,71*,1,-1,-1
COc1ccc(/C=N/Nc2ncnc3c2[nH]c2ccc(C)cc23)c(OC)c1OC,32,-12,6,6
CS/C(=N\S(=O)(=O)c1ccccc1)c1ccccc1,25,-6,0,-5
N#C/C(=C\c1ccc(O)c(O)c1)C(=O)NCCc1ccccc1,-10,0,223*,16
N#Cc1c(NC(=O)CSc2nc(N)cc(=O)[nH]2)sc2c1CCCCCC2,.,-10,2,3
O=C(Nc1ccc(F)cc1)Nc1cc(OCC(F)(F)F)cc(OCC(F)(F)F)c1,102*,-6,27,4
COc1cc(/C=C(\C#N)C(=O)NCC2CCCO2)ccc1OCC(=O)O (centres undefined),1,5,0,-2
O=C1c2ccncc2C(=O)N1Cc1cccc(Cl)c1,-4,-5,0,-4
CC(=O)N/N=C/c1ccccc1OCCOc1cccc(C)c1,.,-15,2,-2
CCCCN(C)CCCNC(=O)c1cn(C)c2ccc(S(=O)(=O)N(C)C3CCCCC3)cc2c1=O,.,-9,0,-1
Cc1ccc(NC(=O)N/C=C/c2ccc(Cl)cc2)cc1,10,-6,5,2
O=[N+]([O-])c1cccc(S(=O)(=O)Nc2nc3ccccc3nc2Nc2cccc(S(=O)(=O)N3CCCCC3)c2)c1,82*,2,.,.
Cc1cccc(C)c1NC(=O)CSc1nnc([C@H](C)NC(=O)OC(C)(C)C)o1,79*,0,-1,-2
COC(=O)c1ccc(Cn2c(C)cc(C)[n+]2C)o1,73*,-15,1,-1
O=C(NCCOc1ccccc1F)C1CC(=O)N(c2ccc3c(c2)OCCO3)C1 (centres undefined),.,-12,-4,-4
Cc1ccc(Cc2cc(-c3ccc(C)cc3)n[nH]c2=O)cc1,56,4,0,2
O=C(CSC1CN(C(c2ccccc2)c2ccccc2)C1)N/N=C/c1ccccc1,7,19,-1,1
COC(=O)c1cc2sccc2n1CC(=O)Nc1cccc(SC)c1,85*,-24,2,-2
O=S1(=O)c2ccccc2N=NN1Cc1cc(Cl)cc(Cl)c1,92*,.,0,-3
O=C(O)/C=C/C(=O)N(Cc1ccc2c(c1)OCO2)C1CC(=O)N(CCc2ccccc2)C1=O (centres undefined),3,1,0,2
Cn1c2ccccc2n2c(=O)c(Cl)c(-c3ccccc3)c(C#N)c12,73*,-8,3,15
O=[N+]([O-])c1ccc(OCc2cccc(COc3ccc([N+](=O)[O-])cc3)n2)cc1,83*,-17,0,11
CC1(C)C2CC[C@]3(C)C(CC=C4[C@@H]5C[C@@](C)(CO)[C@@H]6C[C@@]5(CC[C@]43C)C(=O)O6)[C@@]2(C)CC[C@@H]1O (some centres undefined),.,.,-1,0
Cc1ccc(S(=O)(=O)NC(C)C(c2cccs2)N2CCN(c3ccccc3)CC2)cc1 (centres undefined),78*,3,3,-1
CCCCCN(C(=O)CCC(=O)OCC(=O)N1CCCCC1C)c1c(N)n(CCCC)c(=O)[nH]c1=O (centres undefined),.,-19,1,0
Oc1ccccc1-c1nc(NCc2ccco2)c2ccccc2n1,33,1,2,4
O=C(Cc1ccccc1F)Nc1ccc(S(=O)(=O)Nc2ncccn2)cc1,.,7,1,3
CC1CCCCN1C(=O)Cn1c(=O)n(-c2ccc(F)cc2)c(=O)c2sccc21 (centres undefined),6,4,0,3
CCOc1ccc(N2C(=O)CC(Sc3nc(C)cc(C)n3)C2=O)cc1 (centres undefined),21,4,0,-1
